Experimental data reported in ChEMBL document CHEMBL1135739, “Radiolabeled amino acids for tumor imaging with PET: radiosynthesis and biological evaluation of 2-amino-3-[18F]fluoro-2-methylpropanoic acid and 3-[18F]fluoro-2-methyl-2-(methylamino)propanoic acid” (J Med Chem, 2002).
Where “and” joins values, the source holds several entries; their conditions need not be identical. Equal values may be shown once.

How the values were obtained:
[1] = species: Rattus norvegicus; assay: Radioactivity distribution in testis of normal fischer rat after injection of [18F]-fluoro-2-methyl-2-(methylamino)propanoic acid after 120 min.; type: ADME, organism-based; details: in vivo, 2 h
Procedure, shortened: (§1)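 Male Fischer 344 rats (200–250 g), fed ad libitum, under intramuscular ketamine:xylazine anesthesia, got ~85 μCi radiotracer in 0.3 mL sterile water by tail-vein catheter. Groups of four were killed at 5, 30, 60 or 120 min. Dissected tissues were weighed and gamma-counted with dose standards. Counts were decay-corrected and given as %ID/g, mean ± standard error. Tissues were compared by one-way ANOVA.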

[2] = species: Rattus norvegicus; assay: Radioactivity distribution in testis of normal fischer rat after injection of [18F]-fluoro-2-methyl-2-(methylamino)propanoic acid after 30 min.; type: ADME, organism-based; details: in vivo, 0.5 h; procedure, shortened: as §1
[3] = species: Rattus norvegicus; assay: Radioactivity distribution in kidney of normal fischer rat after injection of [18F]-fluoro-2-methyl-2-(methylamino)propanoic acid after 120 min.; type: ADME, organism-based; details: in vivo, 2 h
Procedure, shortened: (§2)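 Normal male Fischer 344 rats (200–250 g), anesthetized with i.m. ketamine:xylazine (1:1), got ~85 μCi of tracer in 0.3 mL sterile water i.v. via tail-vein catheter. Groups of four were killed at 5, 30, 60 or 120 min. Tissues were weighed and gamma-counted against dose standards, and counts were decay-corrected to %ID/g. Results are mean ± standard error (n = 4), compared by one-way ANOVA.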

[4] = species: Rattus norvegicus; assay: Radioactivity distribution in kidney of normal fischer rat after injection of [18F]-fluoro-2-methyl-2-(methylamino)propanoic acid after 30 min.; type: ADME, organism-based; details: in vivo, 0.5 h; procedure, shortened: as §2
[5] = species: Rattus norvegicus; assay: Radioactivity distribution in kidney of normal fischer rat after injection of [18F]-fluoro-2-methyl-2-(methylamino)propanoic acid after 5 min.; type: ADME, organism-based; details: in vivo; procedure, shortened: as §2
[6] = species: Rattus norvegicus; assay: Radioactivity distribution in kidney of normal fischer rat after injection of [18F]-fluoro-2-methyl-2-(methylamino)propanoic acid after 60 min.; type: ADME, organism-based; details: in vivo, 1 h; procedure, shortened: as §2
[7] = species: Rattus norvegicus; assay: Radioactivity distribution in pancreas of normal fischer rat after injection of [18F]-fluoro-2-methyl-2-(methylamino)propanoic acid after 120 min.; type: ADME, organism-based; details: in vivo, 2 h
Procedure, shortened: (§3)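 Male Fischer 344 rats (200–250 g), fed ad libitum, anesthetized with intramuscular ketamine:xylazine (1:1, 0.1 mL/100 g). About 85 μCi tracer in 0.3 mL sterile water was given by tail-vein catheter. Groups of four were killed at 5, 30, 60 or 120 min. Tissues were weighed and gamma-counted against dose standards, decay-corrected, and expressed as %ID/g (mean ± standard error).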

[8] = species: Rattus norvegicus; assay: Radioactivity distribution in pancreas of normal fischer rat after injection of [18F]-fluoro-2-methyl-2-(methylamino)propanoic acid after 30 min.; type: ADME, organism-based; details: in vivo, 0.5 h; procedure, shortened: as §3
[9] = species: Rattus norvegicus; assay: Radioactivity distribution in blood of normal fischer rat after injection of [18F]-fluoro-2-methyl-2-(methylamino)propanoic acid after 120 min.; type: ADME, organism-based; details: in vivo, 2 h; procedure, shortened: as §2
[10] = species: Rattus norvegicus; assay: Radioactivity distribution in blood of normal fischer rat after injection of [18F]-fluoro-2-methyl-2-(methylamino)propanoic acid after 30 min.; type: ADME, organism-based; details: in vivo, 0.5 h; procedure, shortened: as §2
[11] = species: Rattus norvegicus; assay: Radioactivity distribution in blood of normal fischer rat after injection of [18F]-fluoro-2-methyl-2-(methylamino)propanoic acid after 5 min.; type: ADME, organism-based; details: in vivo; procedure, shortened: as §2
[12] = species: Rattus norvegicus; assay: Radioactivity distribution in blood of normal fischer rat after injection of [18F]-fluoro-2-methyl-2-(methylamino)propanoic acid after 60 min.; type: ADME, organism-based; details: in vivo, 1 h; procedure, shortened: as §2
[13] = species: Rattus norvegicus; assay: Radioactivity distribution in brain of normal fischer rat after injection of [18F]-fluoro-2-methyl-2-(methylamino)propanoic acid after 5 min.; type: ADME, organism-based; details: in vivo; procedure, shortened: as §2
[14] = species: Rattus norvegicus; assay: Radioactivity distribution in brain of normal fischer rat after injection of [18F]-fluoro-2-methyl-2-(methylamino)propanoic acid after 60 min.; type: ADME, organism-based; details: in vivo, 1 h; procedure, shortened: as §2
[15] = species: Rattus norvegicus; assay: Radioactivity distribution in muscle of normal fischer rat after injection of [18F]-fluoro-2-methyl-2-(methylamino)propanoic acid after 120 min.; type: ADME, organism-based, Muscle tissue; details: in vivo, 2 h; procedure, shortened: as §3
[16] = species: Rattus norvegicus; assay: Radioactivity distribution in muscle of normal fischer rat after injection of [18F]-fluoro-2-methyl-2-(methylamino)propanoic acid after 30 min.; type: ADME, organism-based, Muscle tissue; details: in vivo, 0.5 h; procedure, shortened: as §3
[17] = species: Rattus norvegicus; assay: Radioactivity distribution in brain of normal fischer rat after injection of [18F]-fluoro-2-methyl-2-(methylamino)propanoic acid after 30 min.; type: ADME, organism-based; details: in vivo, 0.5 h; procedure, shortened: as §2
[18] = species: Rattus norvegicus; assay: Radioactivity distribution in spleen of normal fischer rat after injection of [18F]-fluoro-2-methyl-2-(methylamino)propanoic acid after 120 min.; type: ADME, organism-based; details: in vivo, 2 h; procedure, shortened: as §3
[19] = species: Rattus norvegicus; assay: Radioactivity distribution in spleen of normal fischer rat after injection of [18F]-fluoro-2-methyl-2-(methylamino)propanoic acid after 30 min.; type: ADME, organism-based; details: in vivo, 0.5 h; procedure, shortened: as §1
[20] = species: Rattus norvegicus; assay: Radioactivity distribution in spleen of normal fischer rat after injection of [18F]-fluoro-2-methyl-2-(methylamino)propanoic acid after 5 min.; type: ADME, organism-based; details: in vivo; procedure, shortened: as §1
[21] = species: Rattus norvegicus; assay: Radioactivity distribution in spleen of normal fischer rat after injection of [18F]-fluoro-2-methyl-2-(methylamino)propanoic acid after 60 min.; type: ADME, organism-based; details: in vivo, 1 h; procedure, shortened: as §1
[22] = species: Rattus norvegicus; assay: Radioactivity distribution in lung of normal fischer rat after injection of [18F]-fluoro-2-methyl-2-(methylamino)propanoic acid after 120 min.; type: ADME, organism-based; details: in vivo, 2 h; procedure, shortened: as §3
[23] = species: Rattus norvegicus; assay: Radioactivity distribution in lung of normal fischer rat after injection of [18F]-fluoro-2-methyl-2-(methylamino)propanoic acid after 30 min.; type: ADME, organism-based; details: in vivo, 0.5 h; procedure, shortened: as §3

For `CNC(C)(C[18F])C(=O)O.Cl` (stereo not drawn), the ID/g [1] was 0.06% and 0.08%, the ID/g [2] was 0.11% and the ID/g [3] was 1.36% and 1.59%. For the same compound, the ID/g [4] was 4.6%, the ID/g [5] was 8.12% and 9.33% and the ID/g [6] was 2.73% and 2.79%. For the same compound, the ID/g [7] was 2.88% and 1.74%, the ID/g [8] was 3% and the ID/g [9] was 0.1%. The ID/g [10] was 0.3%, the ID/g [11] was 0.61% and 0.69% and the ID/g [12] was 0.18% and 0.17%. For the same compound, the ID/g [13] was 0.04% and < 0.032%, the ID/g [14] was 0.03% and < 0.022% and the ID/g [15] was 0.13% and 0.16%. The ID/g [16] was 0.16%, the ID/g [17] was 0.04% and the ID/g [18] was 0.47% and 0.4%. For the same compound, the ID/g [19] was 0.75%, the ID/g [20] was 0.44% and 0.47% and the ID/g [21] was 0.68% and 0.45%. For the same compound, the ID/g [22] was 0.3% and 0.19% and the ID/g [23] was 0.5%.
